These results are taken from ChEMBL document CHEMBL3046176, “Synthesis, crystal structure, and biological activities of 2-cyanoacrylates containing furan or tetrahydrofuran moieties” (2007).

Holding throughout (format): functional
The subject of one experiment is Tobacco mosaic virus. As to the kind of experiment: Antiviral activity against Tobacco mosaic virus (TMV) inoculated in fresh tobacco leaf at 100 mg/L by half-leaf method. In outline: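 Half-leaf method on tobacco leaves at the 5-6 growth stage. Leaves were inoculated with TMV by juice-leaf rubbing at 5.88 × 10-2 µg/mL and cut along the main vein. One half was immersed in test solution and the other in double distilled water for 20 min, then cultured at 25 °C for 72 h, in triplicate. Inhibition = 100(CK − A)/CK, from average lesion counts.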

The next experiment deals with Cladosporium cucumerinum. The experiment is described as follows: Antifungal activity against Cladosporium cucumerinum assessed as inhibition of mycelium growth at 50 mg/L at 26 degC measured after 72 hr. In outline: (§1)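 Mycelium growth assay on agar. 1 mL test solution (50 mg/L) was poured into a 9 cm plate with 9 mL agar medium. Controls used sterile water in its place. A 4 mm plug from the margin of an actively growing colony was placed in the centre and incubated at 26 °C. Hyphal diameter was measured over 72 h, in triplicate. Inhibition % = (control diameter − treated diameter)/control diameter.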

The subject of the next experiment is Mycosphaerella arachidis. As to the kind of experiment: Antifungal activity against Mycosphaerella arachidis assessed as inhibition of mycelium growth at 50 mg/L at 26 degC measured after 72 hr. In outline: as §1
Experiment [1] deals with Botryosphaeria berengeriana. As to the kind of experiment: Antifungal activity against Botryosphaeria berengeriana assessed as inhibition of mycelium growth at 50 mg/L at 26 degC measured after 72 hr. Summed up: as §1
In the next experiment the test system is Alternaria solani. As to the kind of experiment: Antifungal activity against Alternaria solani assessed as inhibition of mycelium growth at 50 mg/L at 26 degC measured after 72 hr. In outline:
as §1

Another experiment concerns Fusarium graminearum. As to the kind of experiment: Antifungal activity against Fusarium graminearum assessed as inhibition of mycelium growth at 50 mg/L at 26 degC measured after 72 hr. In outline:
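Mycelium growth test on agar plates: 1 mL test solution (50 mg/L) mixed with 9 mL agar medium; sterile water in place of test solution for controls. 4 mm inocula cut from margins of actively growing colonies, placed at plate centre, incubated at 26 °C; mycelium diameter measured over 72 h. Inhibition % from mean hyphal diameter against control. Triplicate.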

A further experiment concerns Cucumis sativus. The experiment is described as follows: Plant growth regulatory activity in Cucumis sativus (cucumber) seed assessed as number of root at 10 mg/L at 26 degC measured after 5 days. In outline:
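Cucumber seeds were incubated at 26 °C in the dark for 72 h, then 10 cotyledons were excised and treated. Incubation continued at 26 °C in the dark for 5 days. Roots were counted, with water-only controls, in triplicate.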

Experiment [2] concerns Digitaria sanguinalis. As to the kind of experiment: Herbicidal activity against hairy crabgrass Digitaria sanguinalis (hairy crabgrass) assessed as herbicidal damage at 1.5 kg/ha measured after preemergence treatment. The following applies: pre-emergence. Summed up: (§2)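 Seeds were sown in 6 cm boxes of artificial mixed soil, covered with plastic film until emergence, and grown in a greenhouse. Sprays were applied right after sowing (preemergence) or after the first true leaf expanded (postemergence). Controls received the same amount of water/DMF/Tween 20. Above-ground fresh weight was taken 10 days after treatment, in triplicate, as % damage versus control.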

In experiment [3] the test system is Medicago sativa. As to the kind of experiment: Herbicidal activity against Medicago sativa (alfalfa) assessed as herbicidal damage at 1.5 kg/ha measured after preemergence treatment. As to conditions: pre-emergence. Summed up: as §2
Experiment [4] relates to Amaranthus retroflexus. The experiment is described as follows: Herbicidal activity against Amaranthus retroflexus assessed as herbicidal damage at 1.5 kg/ha measured after preemergence treatment. The following applies: pre-emergence. In outline: as §2
The test system of experiment [5] is Brassica napus. As to the kind of experiment: Herbicidal activity against rape Brassica napus (oilseed rape) assessed as herbicidal damage at 1.5 kg/ha measured after preemergence treatment. As to conditions: pre-emergence. In outline:
as §2

The subject of experiment [6] is Digitaria sanguinalis. The experiment is described as follows: Herbicidal activity against hairy crabgrass Digitaria sanguinalis (hairy crabgrass) assessed as herbicidal damage at 1.5 kg/ha measured after postemergence treatment. The following applies: post-emergence. Summed up: as §2
The subject of experiment [7] is Medicago sativa. The experiment is described as follows: Herbicidal activity against Medicago sativa (alfalfa) assessed as herbicidal damage at 1.5 kg/ha measured after postemergence treatment. As to conditions: post-emergence. Summed up:
as §2

Experiment [8] deals with Amaranthus retroflexus. As to the kind of experiment: Herbicidal activity against Amaranthus retroflexus assessed as herbicidal damage at 1.5 kg/ha measured after postemergence treatment. As to conditions: post-emergence. Summed up: as §2
Experiment [9] has as its system Brassica napus. As to the kind of experiment: Herbicidal activity against rape Brassica napus (oilseed rape) assessed as herbicidal damage at 1.5 kg/ha measured after postemergence treatment. The following applies: post-emergence. Summed up: as §2

For `CCOCCOC(=O)/C(C#N)=C(/C)NCC1CCCO1` (stereo not given), the Activity with Tobacco mosaic virus is listed as 7.5%; with Cucumis sativus, -6.6%. Further, the inhibition at 50 µg/mL with Cladosporium cucumerinum is 13.2%; in the experiment with Mycosphaerella arachidis it was 44.6%; in [1], 9.1%; in the experiment with Alternaria solani, 0%; in the experiment on Fusarium graminearum it was 10%. The inhibition at 1500 g/ha in the experiment on Digitaria sanguinalis [2] stood at 5.7%; in the experiment with Medicago sativa [3], 11.3%; in the experiment on Amaranthus retroflexus [4], 0%; in the experiment on Brassica napus [5], 8.5%; in the experiment with Digitaria sanguinalis [6] it was 7.1%; in the experiment on Medicago sativa [7], 28.7%. Also, the inhibition at 1500 g/ha amounted to 36.4% with Amaranthus retroflexus [8] and 57.9% in the experiment with Brassica napus [9].
As to `CCOCCOC(=O)/C(C#N)=C(\NCC1CCCO1)C(C)C` (stereo not given), the Activity in the experiment with Tobacco mosaic virus is 7.2%; in the experiment on Cucumis sativus, 32.5%. For the same compound, the inhibition at 50 µg/mL turned out to be 0% with Cladosporium cucumerinum; 28.6% in the experiment on Mycosphaerella arachidis; 18.2% in experiment [1]; 14.3% in the experiment with Alternaria solani; 33.3% in the experiment on Fusarium graminearum. For the same compound, the inhibition at 1500 g/ha stood at 40% in the experiment with Digitaria sanguinalis [2]; 20.3% in the experiment on Medicago sativa [3]; 3.2% with Amaranthus retroflexus [4]; 80% with Brassica napus [5]; 100% with Digitaria sanguinalis [6]; 60.5% in the experiment with Medicago sativa [7]. The inhibition at 1500 g/ha came to 100% in the experiment with Amaranthus retroflexus [8] and 97.2% with Brassica napus [9].
Regarding `CCC/C(NCC1CCCO1)=C(\C#N)C(=O)OCCOCC` (stereo not given), the Activity in the experiment on Tobacco mosaic virus was determined as 0%; in the experiment with Cucumis sativus it was 8.4%. The inhibition at 50 µg/mL in the experiment on Cladosporium cucumerinum is 10.5%; with Mycosphaerella arachidis, 32.1%; in experiment [1], 4.5%; in the experiment on Alternaria solani it was 0%; in the experiment with Fusarium graminearum, 23.3%. In addition, the inhibition at 1500 g/ha in the experiment on Digitaria sanguinalis [2] worked out at 0%; in the experiment with Medicago sativa [3] it was 15%; with Amaranthus retroflexus [4] it was 0%; in the experiment with Brassica napus [5], 0%; in the experiment on Digitaria sanguinalis [6] it was 0%; with Medicago sativa [7], 19.2%. Besides, the inhibition at 1500 g/ha amounted to 16.4% with Amaranthus retroflexus [8] and 36.3% in the experiment on Brassica napus [9].
On to `CCOCCOC(=O)/C(C#N)=C(/CC)NCC1CCOC1` (stereo not given), for which the Activity was 7.2% in the experiment on Tobacco mosaic virus and 41.5% in the experiment on Cucumis sativus. Moreover, the inhibition at 50 µg/mL came out at 7.9% in the experiment with Cladosporium cucumerinum; 39.3% in the experiment with Mycosphaerella arachidis; 9.1% in experiment [1]; 17.9% in the experiment with Alternaria solani; 20% in the experiment with Fusarium graminearum. In addition, the inhibition at 1500 g/ha in the experiment on Digitaria sanguinalis [2] amounted to 0%; with Medicago sativa [3], 6%; in the experiment with Amaranthus retroflexus [4] it was 4.2%; in the experiment on Brassica napus [5], 34.1%; in the experiment with Digitaria sanguinalis [6], 11.1%; in the experiment with Medicago sativa [7] it was 25.7%. Besides, the inhibition at 1500 g/ha in the experiment on Amaranthus retroflexus [8] came out at 51.6%; in the experiment with Brassica napus [9] it was 68%.
As for `CCOCCOC(=O)/C(C#N)=C(/NCc1ccoc1)SC`, the Activity is reported as 8% in the experiment on Tobacco mosaic virus and 14.4% with Cucumis sativus. The inhibition at 50 µg/mL with Cladosporium cucumerinum worked out at 13.2%; in the experiment on Mycosphaerella arachidis, 12.5%; in experiment [1], 9.1%; with Alternaria solani, 3.6%; in the experiment with Fusarium graminearum it was 36.7%. In addition, the inhibition at 1500 g/ha with Digitaria sanguinalis [2] is 0%; with Medicago sativa [3] it was 16.5%; in the experiment on Amaranthus retroflexus [4], 8.4%; in the experiment with Brassica napus [5] it was 0%; in the experiment with Digitaria sanguinalis [6], 5.1%; in the experiment with Medicago sativa [7] it was 31.1%. The inhibition at 1500 g/ha in the experiment on Amaranthus retroflexus [8] stood at 28.8%; in the experiment on Brassica napus [9], 30.8%.
Consider `CCOCCOC(=O)/C(C#N)=C(\NCC1CCOC1)C(C)C` (stereo not given), for which the Activity with Tobacco mosaic virus turned out to be 4.9%; with Cucumis sativus, 14.4%. For the same compound, the inhibition at 50 µg/mL came to 5.3% in the experiment on Cladosporium cucumerinum; 17.9% with Mycosphaerella arachidis; 9.1% in experiment [1]; 0% in the experiment on Alternaria solani; 0% in the experiment with Fusarium graminearum. The inhibition at 1500 g/ha in the experiment on Digitaria sanguinalis [2] turned out to be 0%; with Medicago sativa [3], 2.3%; in the experiment with Amaranthus retroflexus [4], 12.6%; in the experiment with Brassica napus [5], 0%; in the experiment with Digitaria sanguinalis [6], 57.6%; in the experiment on Medicago sativa [7], 41.3%. The inhibition at 1500 g/ha was 37.8% in the experiment on Amaranthus retroflexus [8] and 88.2% with Brassica napus [9].
For `CCOCCOC(=O)/C(C#N)=C(\NCc1ccco1)C(C)C`, the figures for the Activity in the experiment with Tobacco mosaic virus and with Cucumis sativus were 0% and 2.4%, respectively. For the same compound, the inhibition at 50 µg/mL with Cladosporium cucumerinum worked out at 13.2%; with Mycosphaerella arachidis, 37.5%; in [1], 22.7%; with Alternaria solani, 17.9%; with Fusarium graminearum, 23.3%. In addition, the inhibition at 1500 g/ha was determined as 37.8% in the experiment on Digitaria sanguinalis [2]; 4.5% in the experiment with Medicago sativa [3]; 6.3% with Amaranthus retroflexus [4]; 3.3% in the experiment with Brassica napus [5]; 0% with Digitaria sanguinalis [6]; 26.3% in the experiment with Medicago sativa [7]. Besides, the results for the inhibition at 1500 g/ha with Amaranthus retroflexus [8] and in the experiment on Brassica napus [9] were 41.9% and 56.3%, respectively.
As for `CCC/C(NCc1ccoc1)=C(\C#N)C(=O)OCCOCC`, the Activity in the experiment on Tobacco mosaic virus is recorded as 0%; in the experiment on Cucumis sativus, -6.6%. Further, the inhibition at 50 µg/mL was found to be 21.1% in the experiment on Cladosporium cucumerinum; 12.5% in the experiment on Mycosphaerella arachidis; 31.8% in experiment [1]; 25% in the experiment with Alternaria solani; 16.7% with Fusarium graminearum. The inhibition at 1500 g/ha with Digitaria sanguinalis [2] came to 35.7%; in the experiment on Medicago sativa [3], 4.5%; in the experiment on Amaranthus retroflexus [4], 0%; in the experiment on Brassica napus [5], 0%; in the experiment with Digitaria sanguinalis [6], 0%; with Medicago sativa [7], 31.1%. The inhibition at 1500 g/ha stood at 14.3% with Amaranthus retroflexus [8] and 25.2% in the experiment with Brassica napus [9].
For `CCOCCOC(=O)/C(C#N)=C(/NCc1ccc(Cl)nc1)SC`, the figures for the Activity in the experiment with Tobacco mosaic virus and in the experiment with Cucumis sativus were 18.3% and -3.6%, respectively. The inhibition at 50 µg/mL in the experiment with Cladosporium cucumerinum is 0%; with Mycosphaerella arachidis it was 21.4%; in experiment [1], 22.7%; with Alternaria solani it was 7.1%; in the experiment with Fusarium graminearum it was 6.7%. Besides, the inhibition at 1500 g/ha was found to be 18.6% with Digitaria sanguinalis [2]; 1.5% in the experiment on Medicago sativa [3]; 13.7% in the experiment with Amaranthus retroflexus [4]; 68.9% in the experiment with Brassica napus [5]; 89.9% in the experiment on Digitaria sanguinalis [6]; 41.3% with Medicago sativa [7]. The inhibition at 1500 g/ha with Amaranthus retroflexus [8] and with Brassica napus [9] was 100% in each case.
For the compound `CCOCCOC(=O)/C(C#N)=C(/CC)NCC1CCCO1` (stereo not given), the Activity with Tobacco mosaic virus worked out at 13.2%; in the experiment with Cucumis sativus, 2.4%. Besides, the inhibition at 50 µg/mL worked out at 15.8% in the experiment with Cladosporium cucumerinum; 37.5% in the experiment on Mycosphaerella arachidis; 22.7% in experiment [1]; 10.7% in the experiment on Alternaria solani; 20% with Fusarium graminearum. The inhibition at 1500 g/ha amounted to 0% in the experiment on Digitaria sanguinalis [2]; 3% in the experiment with Medicago sativa [3]; 8.4% in the experiment on Amaranthus retroflexus [4]; 7.4% in the experiment with Brassica napus [5]; 0% in the experiment on Digitaria sanguinalis [6]; 22.2% with Medicago sativa [7]. Further, the inhibition at 1500 g/ha in the experiment on Amaranthus retroflexus [8] amounted to 46.1%; with Brassica napus [9], 63.7%.

What is called inhibition is the share of the control response that was lost under treatment.
